Biological target: T1, 4-hydroxy-3-methylbut-2-enyl diphosphate reductase (Aquifex aeolicus (strain VF5), UniProt O67625)
T1 sequence (O67625 whole entry): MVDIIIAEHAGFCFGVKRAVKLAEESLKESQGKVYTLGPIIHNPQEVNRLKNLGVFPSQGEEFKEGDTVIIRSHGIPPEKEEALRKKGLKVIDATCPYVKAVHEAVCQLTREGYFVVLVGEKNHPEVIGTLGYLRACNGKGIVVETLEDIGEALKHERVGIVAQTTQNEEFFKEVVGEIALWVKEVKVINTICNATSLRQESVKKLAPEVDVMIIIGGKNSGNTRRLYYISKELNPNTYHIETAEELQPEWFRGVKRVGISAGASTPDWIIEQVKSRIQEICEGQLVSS
Assay: Inhibition of Aquifex aeolicus IspH expressed in Escherichia coli BL21 (DE3) using HMBPP substrate
Type: single protein
How it was run: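 A. aeolicus IspH expressed in BL-21(DE3), Ni-NTA purified, Fe4S4 cluster reconstituted anaerobically (DTT, sulfur, FeCl3; A410/A280 ≥0.38). Anaerobic assay, room temp, pH 8.0 Tris/NaCl/glycerol buffer, 0.4 mM dithionite, 2 mM methyl viologen, 72 nM IspH. Inhibitor preincubated 10 min, then 34 μM HMBPP added. Initial rates at 732 nm, dose-response fit for IC50; Ki via Cheng-Prusoff (KM 7 μM).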

First: Cc1ccc[n+](CC(O)(P(=O)([O-])O)P(=O)(O)O)c1 (configuration not stated)
Second: C[n+]1cccc(CC(O)(P(=O)(O)O)P(=O)(O)O)c1
The IC50 of the first is lower: 540 µM for the first, over 1000 µM for the second.

`CC(Cc1cccnc1)(P(=O)(O)O)P(=O)(O)O` and `O=P(O)(O)C(O)(Cc1cccnc1)P(=O)(O)O` [RISEDRONIC ACID] cannot be ordered by IC50: over 1000 µM for the first, over 1000 µM for the second.

Going from `O=P(O)(O)OP(=O)(O)OCc1cccnc1` to `O=P(O)(O)OP(=O)(O)OCCc1cccnc1` [PYRIDIN-3-YL-ETHYL-DIPHOSPHATE], the IC50 falls from 38 µM to 9.1 µM (4.2-fold). The second is the more potent here.

First: O=P(O)(O)OP(=O)(O)OCc1ccc(Cl)nc1
Second: O=P(O)(O)OP(=O)(O)OCc1ccncc1 [(PYRIDIN-4-YL)-METHYL-DIPHOSPHATE]
The IC50 of the first is 25-fold higher: 3700 µM for the first, 149 µM for the second.

`O=P(O)(O)C(CNc1ccccn1)P(=O)(O)O` and `O=P(O)(O)C(Cc1cccnc1)P(=O)(O)O` cannot be ordered by IC50: over 1000 µM for the first, over 1000 µM for the second.

Going from `O=P(O)(O)C(O)(Cc1ccccn1)P(=O)(O)O` to `O=P(O)(O)OP(=O)(O)OCc1ccccn1` [(PYRIDIN-2-YL)-METHYL-DIPHOSPHATE], the IC50 rises from 485 µM to 1200 µM (2.5-fold). The first is the more potent here.

First: Cc1ccnc(NC(P(=O)(O)O)P(=O)(O)O)c1
Second: O=P(O)(O)OP(=O)(O)OCCCc1cccnc1 [PYRIDIN-3-YL-PROPYL-DIPHOSPHATE]
The IC50 of the first is 6.9-fold lower: 67 µM for the first, 463 µM for the second. The first is the more potent here.

Going from `N#CCCOP(=O)(O)OP(=O)(O)O` [2-CYANOETHYL DIPHOSPHATE] to `C#CCCOP(=O)(O)OP(=O)(O)O` [BUT-3-YNYL DIPHOSPHATE], the IC50 falls from 53 µM to 0.45 µM (120-fold). The second is the more potent here.

First: O=P(O)(O)OP(=O)(O)OCC#CCO [4-HYDROXYBUT-2-YNYL DIPHOSPHATE]
Second: N#CCOP(=O)(O)OP(=O)(O)O [CYANOMETHYL DIPHOSPHATE]
The IC50 of the first is 9.4-fold lower: 26 µM for the first, 245 µM for the second. The first is the more potent here.

`C#CCCCOP(=O)(O)OP(=O)(O)O` [PENT-4-YNYL DIPHOSPHATE] and `C#CCOP(=O)(O)OP(=O)(O)O` [PROP-2-YNYL DIPHOSPHATE] are within 1.5-fold of each other in IC50: 6.5 µM for the first, 6.7 µM for the second.

Going from `C#CCCOP(=O)(O)OP(=O)(O)O` [BUT-3-YNYL DIPHOSPHATE] to `O=P(O)(O)OP(=O)(O)OCCc1cccnc1` [PYRIDIN-3-YL-ETHYL-DIPHOSPHATE], the Ki rises from 0.06 µM to 1.2 µM (20-fold).
